From ChEMBL document CHEMBL3259768, “Structure-activity relationships for vitamin D3-based aromatic a-ring analogues as hedgehog pathway inhibitors” (J Med Chem, 2014)
Calls of active or inactive are those of the source. No cut-off for these calls is given here.

What was measured:
[1] = biological target: T1, Vitamin D3 receptor (Homo sapiens) (UniProt P11473); assay: Activation of VDR in human DaOY cells assessed as upregulation of CYP24A1 mRNA expression at 5 uM after 24 hrs by RT-PCR analysis relative to DMSO-treated control; format: cell-based
T1 sequence (whole entry): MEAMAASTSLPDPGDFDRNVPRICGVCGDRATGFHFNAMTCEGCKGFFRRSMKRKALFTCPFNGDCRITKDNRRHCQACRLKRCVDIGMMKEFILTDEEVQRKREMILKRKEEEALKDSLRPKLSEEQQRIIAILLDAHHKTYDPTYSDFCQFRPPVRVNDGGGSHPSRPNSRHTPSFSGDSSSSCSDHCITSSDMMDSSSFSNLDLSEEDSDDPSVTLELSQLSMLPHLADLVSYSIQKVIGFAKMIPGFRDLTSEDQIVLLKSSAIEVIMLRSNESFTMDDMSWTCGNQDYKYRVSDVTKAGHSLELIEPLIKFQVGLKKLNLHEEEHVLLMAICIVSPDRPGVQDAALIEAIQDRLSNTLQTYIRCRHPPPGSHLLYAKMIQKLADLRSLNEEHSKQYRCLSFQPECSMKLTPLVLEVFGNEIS
Outline: (§1)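 Cyp24A1 mRNA read by qPCR after 24 h exposure at 5 μM. Up-regulation normalized to DMSO control, set to 1.0.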

[2] = Inhibition of hedgehog signaling pathway-mediated GLI1 mRNA expression in mouse C3H10T1/2 cells assessed as residual activity at 5 uM after 24 hrs by RT-PCR analysis relative to 20alpha-hydroxycholesterol/22(S)-hydroxycholesterol; format: cell-based; details: C3H 10T1/2
Outline: (§2)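 C3H10T1/2 cells co-treated with analogue and the oxysterol Hh activators 20α-hydroxycholesterol plus 22(S)-hydroxycholesterol (5 μM each) for 24 h. Gli1 mRNA measured by qPCR as % of OHC-only control (100%). Analogue at 5 μM, or at 0.5 μM where stated.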

[3] = Inhibition of hedgehog signaling pathway-mediated PTCH mRNA expression in human DaOY cells after 24 hrs by RT-PCR analysis; format: cell-based
Outline: (§3)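 ASZ001 (murine BCC) or DAOY (human medulloblastoma) cells given analogue at a range of concentrations. Gli1 and Ptch mRNA quantified by qPCR. IC50 given as mean ± SEM of at least two experiments in triplicate.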

[4] = Inhibition of hedgehog signaling pathway-mediated PTCH mRNA expression in mouse ASZ001 cells up to 10 uM after 24 hrs by RT-PCR analysis; format: cell-based
[5] = Inhibition of hedgehog signaling pathway in non-targeting siRNA treated mouse C3H10T1/2 cells assessed as downregulation of GLI1 expression at 5 uM after 24 hrs by qPCR analysis; format: cell-based; details: C3H 10T1/2
Outline: (§4)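 C3H10T1/2 cells transfected 24 h after seeding with mouse VDR-specific or nontargeting siRNA plus Lipofectamine 2000 in medium with 0.5% FBS for 6 h, then complete medium overnight. Treated 24 h post-transfection (5 μM; calcitriol 0.5 μM). RNA and cDNA prepared 24 h later (48 h post-transfection), then qPCR of VDR, Gli1 and Cyp24A1. Representative experiment in triplicate.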

[6] = tested on: C3H 10T1/2; assay: Effect on CYP24A1 RNA level in non-targeting siRNA treated mouse C3H10T1/2 cells at 5 uM after 24 hrs by qPCR analysis; format: functional, cell-based; outline: as §4
[7] = biological target: T2, Vitamin D3 receptor (Mus musculus) (UniProt P48281); assay: Activation of VDR in mouse ASZ001 cells assessed as upregulation of CYP24A1 mRNA expression at 5 uM after 24 hrs by RT-PCR analysis relative to DMSO-treated control; format: cell-based; outline: as §1
T2 sequence (whole entry): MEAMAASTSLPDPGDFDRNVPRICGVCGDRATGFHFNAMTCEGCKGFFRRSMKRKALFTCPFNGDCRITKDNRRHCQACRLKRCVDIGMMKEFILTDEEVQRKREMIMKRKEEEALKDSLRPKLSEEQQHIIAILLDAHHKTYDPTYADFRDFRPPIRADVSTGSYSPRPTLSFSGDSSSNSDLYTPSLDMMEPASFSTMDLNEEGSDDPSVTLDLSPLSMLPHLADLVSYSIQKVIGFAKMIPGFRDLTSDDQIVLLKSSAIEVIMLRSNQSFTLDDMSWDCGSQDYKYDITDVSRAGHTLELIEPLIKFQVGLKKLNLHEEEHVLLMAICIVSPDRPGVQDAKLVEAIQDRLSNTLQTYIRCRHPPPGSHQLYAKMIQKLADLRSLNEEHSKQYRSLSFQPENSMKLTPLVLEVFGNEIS

[8] = Inhibition of hedgehog signaling pathway-mediated GLI1 mRNA expression in mouse C3H10T1/2 cells after 24 hrs by RT-PCR analysis in presence of GDC-0449; format: cell-based; details: C3H 10T1/2
[9] = biological target: Protein smoothened (Homo sapiens) (UniProt Q99835); assay: Displacement of BODIPY-cyclopamine from full length human SMO receptor overexpressed in HEK293T cells up to 10 uM after 4 hrs by flow cytometric analysis; format: cell-based; details: HEK-293T
Outline: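 HEK293T cells transfected overnight with Myc-tagged full-length human Smo plasmid, split, then 2 days post-transfection incubated in DMEM/10% FBS with BODIPY-cyclopamine (5 nM) and test compound at 37 °C for 4 h. Cells trypsinized and resuspended in PBS. Bound BODIPY-cyclopamine read by flow cytometry. Transfection checked by anti-Myc staining. Representative experiment in triplicate.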

[10] = Activation of hedgehog signaling pathway in non-targeting siRNA treated mouse C3H10T1/2 cells assessed as effect on VDR expression at 5 uM after 24 hrs by qPCR analysis; format: cell-based; details: C3H 10T1/2; outline: as §4
[11] = Inhibition of hedgehog signaling pathway-mediated GLI1 mRNA expression in mouse ASZ001 cells after 24 hrs by RT-PCR analysis; format: cell-based; details: ASZ001, 24 h; outline: as §3
[12] = Inhibition of hedgehog signaling pathway-mediated GLI1 mRNA expression in mouse C3H10T1/2 cells after 24 hrs by RT-PCR analysis; format: cell-based; details: for inhibition: C3H 10T1/2; for IC50: C3H 10T1/2, 24 h
Outline: (§5)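 OHC-stimulated C3H10T1/2 cells (20α- and 22(S)-hydroxycholesterol, 5 μM each) given analogue at a range of concentrations. Gli1 and Ptch mRNA quantified by qPCR. IC50 given as mean ± SEM of at least two experiments run in triplicate.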

[13] = Inhibition of hedgehog signaling pathway in VDR-knockdown mouse C3H10T1/2 cells assessed as downregulation of GLI1 expression at 5 uM after 24 hrs by qPCR analysis; format: cell-based; details: C3H 10T1/2; outline: as §4
[14] = Inhibition of hedgehog signaling pathway in VDR-knockdown mouse C3H10T1/2 cells assessed as effect on VDR expression at 5 uM after 24 hrs by qPCR analysis; format: cell-based; details: C3H 10T1/2; outline: as §4
[15] = biological target: T2, Vitamin D3 receptor (Mus musculus); assay: Activation of VDR in mouse C3H10T1/2 cells assessed as upregulation of CYP24A1 mRNA expression at 5 uM after 24 hrs by RT-PCR analysis relative to DMSO-treated control; format: cell-based; details: C3H 10T1/2; outline: as §1
[16] = Activation of hedgehog signaling pathway in VDR-knockdown mouse C3H10T1/2 cells assessed as effect on VDR expression at 5 uM after 24 hrs by qPCR analysis; format: cell-based; details: C3H 10T1/2; outline: as §4
[17] = Inhibition of hedgehog signaling pathway-mediated GLI1 mRNA expression in human DaOY cells after 24 hrs by RT-PCR analysis; format: cell-based; outline: as §3
[18] = Inhibition of hedgehog signaling pathway-mediated PTCH mRNA expression in mouse C3H10T1/2 cells after 24 hrs by RT-PCR analysis; format: cell-based; details: C3H 10T1/2, 24 h; outline: as §5
[19] = biological target: Protein smoothened (Homo sapiens) (UniProt Q99835); assay: Displacement of BODIPY-cyclopamine from full length human SMO receptor overexpressed in HEK293T cell membranes up to 10 uM after 5 hrs by fluorescence polarization assay; details: HEK-293T
Outline: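 Membranes from HEK293T cells transfected with full-length human Smo, collected 24 h post-transfection. Cells lysed in hypotonic buffer (50 mM Tris-HCl, 1 mM EDTA, pH 7.5, protease inhibitors) by syringe passage. Membranes pelleted at 20000g after a 500g spin. Membranes (10 μg/well) incubated with BODIPY-cyclopamine (5 nM) and compound at 30 °C for 5 h. Fluorescence polarization at ex 485/em 528. Triplicate.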

[20] = Inhibition of hedgehog signaling pathway in non-targeting siRNA treated mouse C3H10T1/2 cells assessed as effect on VDR expression at 5 uM after 24 hrs by qPCR analysis; format: cell-based; details: C3H 10T1/2; outline: as §4
[21] = Inhibition of hedgehog signaling pathway in non-targeting siRNA treated mouse C3H10T1/2 cells assessed as effect on VDR expression at 0.5 uM after 24 hrs by qPCR analysis; format: cell-based; details: C3H 10T1/2
[22] = Inhibition of hedgehog signaling pathway in VDR-knockdown mouse C3H10T1/2 cells assessed as effect on VDR expression at 0.5 uM after 24 hrs by qPCR analysis; format: cell-based; details: C3H 10T1/2
[23] = Activation of hedgehog signaling pathway in VDR-knockdown mouse C3H10T1/2 cells assessed as effect on VDR expression at 0.5 uM after 24 hrs by qPCR analysis; format: cell-based; details: C3H 10T1/2
[24] = tested on: C3H 10T1/2; assay: Effect on CYP24A1 RNA level in non-targeting siRNA treated mouse C3H10T1/2 cells at 0.5 uM after 24 hrs by qPCR analysis; format: functional, cell-based
[25] = Activation of hedgehog signaling pathway in non-targeting siRNA treated mouse C3H10T1/2 cells assessed as effect on VDR expression at 0.5 uM after 24 hrs by qPCR analysis; format: cell-based; details: C3H 10T1/2
[26] = Inhibition of hedgehog signaling pathway-mediated GLI1 mRNA expression in mouse C3H10T1/2 cells after 24 hrs by RT-PCR analysis in presence of (1R,3aR,4S,7aR)-7a-methyl-1-((R)-6-methylheptan-2-yl)octahydro-1H-inden-4-yl 3-hydroxybenzoate; format: cell-based; details: C3H 10T1/2
[27] = Inhibition of hedgehog signaling pathway-mediated GLI1 mRNA expression in mouse C3H10T1/2 cells assessed as residual activity at 0.5 uM after 24 hrs by RT-PCR analysis relative to 20alpha-hydroxycholesterol/22(S)-hydroxycholesterol; format: cell-based; details: C3H 10T1/2; outline: as §2
[28] = biological target: T1, Vitamin D3 receptor (Homo sapiens); assay: Competitive binding affinity to full length human VDR by fluorescence polarization assay
Outline: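 Fluorescence polarization competition against a tight-binding fluorescent ligand on full-length human VDR. Tested at up to 100 μM, with calcitriol as positive control. At least two separate experiments.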

Sequence of Protein smoothened (Homo sapiens) (Q99835 whole entry): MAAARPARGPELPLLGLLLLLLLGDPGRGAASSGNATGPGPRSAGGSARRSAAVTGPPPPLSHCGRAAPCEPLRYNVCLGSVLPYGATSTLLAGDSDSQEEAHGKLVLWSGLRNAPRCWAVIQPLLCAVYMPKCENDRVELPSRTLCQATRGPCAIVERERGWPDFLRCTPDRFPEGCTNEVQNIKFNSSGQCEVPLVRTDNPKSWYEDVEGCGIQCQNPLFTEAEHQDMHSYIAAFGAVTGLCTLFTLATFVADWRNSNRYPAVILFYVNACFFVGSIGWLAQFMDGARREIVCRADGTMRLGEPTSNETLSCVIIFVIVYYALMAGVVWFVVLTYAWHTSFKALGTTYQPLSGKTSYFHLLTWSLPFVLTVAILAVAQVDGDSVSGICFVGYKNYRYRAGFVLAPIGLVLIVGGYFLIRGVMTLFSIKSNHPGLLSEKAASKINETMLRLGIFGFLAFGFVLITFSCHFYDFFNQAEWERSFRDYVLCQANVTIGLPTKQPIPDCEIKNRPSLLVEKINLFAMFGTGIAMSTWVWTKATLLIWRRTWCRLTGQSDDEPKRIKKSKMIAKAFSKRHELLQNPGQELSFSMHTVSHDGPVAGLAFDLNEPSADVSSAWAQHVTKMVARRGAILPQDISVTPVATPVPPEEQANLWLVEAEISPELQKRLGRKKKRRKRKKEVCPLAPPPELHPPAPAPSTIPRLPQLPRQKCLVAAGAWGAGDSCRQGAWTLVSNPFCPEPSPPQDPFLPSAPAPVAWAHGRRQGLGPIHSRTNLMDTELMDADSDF

Structure (SMILES)	fold change (FC) [1]	Activity [2] [%]	IC50 [3] [µM]	fold change (FC) [7]	IC50 [11] [µM]	inhibition [12]	IC50 [12] [µM]	fold change (FC) [15]	IC50 [17] [µM]	IC50 [18] [µM]	Activity [28] [µM]	also measured
C=C1CC[C@H](O)C/C1=C/C=C1\CCC[C@]2(C)[C@@H]([C@H](C)CCCC(C)C)CC[C@@H]12 [CHOLECALCIFEROL]	149	35.7	> 10	764	2.1	Dose-dependent effect	4.1	8340	> 10	2.9	–	inhibition [4]: inactive; inhibition [5]: Active; Activity [6]: Active; inhibition [8]: Active; inhibition [9]: inactive; Activity [10]: Active; inhibition [13]: inactive; inhibition [14]: Active; Activity [16]: Active; inhibition [19]: inactive; inhibition [20]: Active
CC(C)CCC[C@@H](C)[C@H]1CC[C@H]2[C@@H](OC(=O)c3cccc(N)c3)CCC[C@]12C	0.5	2.4	> 10	2.5	7.1	Dose-dependent effect	1.3	24.3	9.2	2.5	–	–
C=C1/C(=C\C=C2/CCC[C@]3(C)[C@@H]([C@H](C)CCCC(C)(C)O)CC[C@@H]23)C[C@@H](O)C[C@@H]1O	–	–	–	–	–	–	–	–	–	–	–	inhibition [21]: Active; inhibition [22]: Active; Activity [23]: Active; Activity [24]: Active; Activity [25]: Active
CS(=O)(=O)c1ccc(C(=O)Nc2ccc(Cl)c(-c3ccccn3)c2)c(Cl)c1	–	–	–	–	–	–	–	–	–	–	–	inhibition [26]: Active; inhibition [4]: inactive; Activity [27]: 4.8%
CC(C)CCC[C@@H](C)[C@H]1CC[C@H]2[C@@H](OC(=O)c3cc(O)c(O)c(O)c3)CCC[C@]12C	1	5.1	> 10	1.3	8.1	Dose-dependent effect	1.1	11	9.2	1.3	> 100	–
CC(C)CCC[C@@H](C)[C@H]1CC[C@H]2[C@@H](OC(=O)c3cc(O)cc(O)c3)CCC[C@]12C	0.3	8.6	> 10	3.6	4.1	Dose-dependent effect	1.8	19	5.7	4.5	> 100	–
CC(C)CCC[C@@H](C)[C@H]1CC[C@H]2[C@@H](OC(=O)c3ccc(N)cc3)CCC[C@]12C	2.2	15.4	> 10	2.1	5.3	Dose-dependent effect	1	140	> 10	2.9	> 100	–
CC(C)CCC[C@@H](C)[C@H]1CC[C@H]2[C@@H](OC(=O)c3ccccn3)CCC[C@]12C	1.1	14.1	> 10	4.8	4.8	Dose-dependent effect	4.7	57.1	> 10	12.6	> 100	–
CC(C)CCC[C@@H](C)[C@H]1CC[C@H]2[C@@H](OC(=O)c3ccc(O)cc3)CCC[C@]12C	1.5	2.4	> 10	6.3	6.6	Dose-dependent effect	2.8	18.8	> 10	3.3	> 100	–
